Assay results pooled from the literature.
Compare with care: the assays were run in different laboratories.
Target: Mitogen-activated protein kinase 10 (MAPK10, Homo sapiens, UniProt P53779)

Nc1ncnc2c1ncn2[C@@H]1O[C@H](COP(=O)(O)OP(=O)(O)OP(=O)(O)O)[C@@H](O)[C@H]1O — ΔTm (thermal stability, DSF; 2 µM): ~4.6 °C
CC(=O)N1CCC(c2ccc(C(=O)NC3=NCCN3)cc2C(F)(F)F)CC1 — remaining binding (cell-free assay, competition with immobilised ligand; 1 µM): 100%
O=C1NC(=O)c2cc(Nc3ccc(F)cc3)c(Nc3ccc(F)cc3)cc21 — remaining signal (cell-free assay; 0.5 µM): 97.3%
Oc1cccc(-c2nc(N3CCOCC3)c3oc4ncccc4c3n2)c1 — remaining activity (enzyme activity, inhibitor; 10 µM): 101%
c1ccc(N2CCN(Cc3nc4ccccc4[nH]3)CC2)nc1 — remaining binding (binding, competition with immobilised ligand; 1 µM): 100%
COc1cc(Nc2cnc(C#N)c(O[C@H](C)CN(C)C)n2)ncc1-c1cnn(C)c1 — remaining activity (enzyme activity, inhibitor, radiometric; 10 µM): 97%
CNC(=O)c1cc(Oc2ccc(NC(=O)Nc3ccc(Cl)c(C(F)(F)F)c3)cc2)ccn1 — inhibition (enzyme activity, inhibitor; 0.3 µM): 9%
Cc1cnc(NC2CCOCC2)nc1-n1cnc(C(=O)NC(CN)c2cc(F)cc(Cl)c2)c1 (stereo not drawn) — remaining activity (enzyme activity, inhibitor, radiometric; 1 µM): 55%
FC(F)(F)Oc1cccc(-c2cnc3ccc(-c4ccncc4)nn23)c1 — activity vs control (enzyme activity, inhibitor, radiometric; 5 µM): 81%
Cc1ccc(C(=O)Nc2ccc(CN3CCN(C)CC3)c(C(F)(F)F)c2)cc1C#Cc1cnc2cccnn12 — remaining activity (enzyme activity, inhibitor; 23.5 nM): 85%
C[C@@]1(Cc2ccc(C#N)cc2)C(=O)N(c2cc(Cl)cc(Cl)c2)c2ncc(C(=O)NC3(c4nc(C5CCC5)no4)CC3)n21 — remaining binding (cell-free assay, competition with immobilised ligand; 1 µM): 100%
COc1cc(-c2cc(-c3ccc(N4CCNCC4)cc3)cnc2C)cc(OC)c1OC — inhibition (enzyme activity, inhibitor; 1 µM): 3%
O=C(Nc1cccnn1)N1CCC(=Cc2cccc(Oc3ccc(C(F)(F)F)cn3)c2)CC1 — remaining binding (cell-free assay, competition with immobilised ligand; 1 µM): 100%
Clc1ccc(Nc2nnc(Cc3ccncc3)c3ccccc23)cc1 — remaining signal (cell-free assay; 0.5 µM): 116%
CS(=O)(=O)N1CCCC(NC(=O)[C@H](CCC2CCCCC2)NC(=O)c2ccc(CNc3ncnc4c3nnn4-c3ccccc3)cc2)C1 (stereo partly drawn) — remaining binding (cell-free assay, competition with immobilised ligand; 0.1 µM): 100%
CC(C)(C)c1nc(-c2cccc(NS(=O)(=O)c3c(F)cccc3F)c2F)c(-c2ccnc(N)n2)s1 — remaining activity (enzyme activity, inhibitor, radiometric; 1 µM): 118%
COc1cc(/C=C/C(=O)CC(=O)/C=C/c2ccc(O)c(OC)c2)ccc1O — activity vs control (enzyme activity, inhibitor; 1 µM): 109%
O=C(NC[C@@H]1[C@H]2CN(C(=O)OCc3cc(C(F)(F)F)cc(C(F)(F)F)c3)C[C@@H]12)c1ccc2[nH]nnc2c1 — remaining binding (cell-free assay, competition with immobilised ligand; 1 µM): 90%
Cc1ccc(NC(=O)c2ccc(C)c(C(F)(F)F)c2)cc1C#Cc1nn(C2CCC(O)CC2)c2ncnc(N)c12 (stereo not drawn) — remaining signal (cell-free assay; 10 µM): 40%
COc1cc(Cl)c(C(=O)N[C@@H](CN[C@H]2CC[C@@H](N)CC2)Cc2ccc(C#N)cc2)cc1-c1ccc(CN[C@H](C)c2ccc(C)cc2)o1 — remaining activity (enzyme activity, inhibitor; 1 µM): 93%
Cc1cc(NC(=O)c2cccc3cc(-c4cccc5[nH]nc(N)c45)ccc23)ccc1F — activity vs control (enzyme activity, inhibitor; 0.1 µM): 102%
CNC(=O)Nc1ccc2c(c1)CC[C@@]21OC(=O)N(CC(=O)N(Cc2ccc(F)cc2)[C@@H](C)C(F)(F)F)C1=O — remaining binding (cell-free assay, competition with immobilised ligand; 1 µM): 73%
Nc1ncnc2occ(-c3ccc(NC(=O)Nc4cc(C(F)(F)F)ccc4F)cc3)c12 — remaining signal (cell-free assay, inhibitor; 20 µM): 1.3%
COc1cc2ncnc(Nc3ccc(Oc4ccccc4)c(C)c3C)c2cc1OC — inhibition (enzyme activity, inhibitor; 1 µM): -1%
